Data reported in ChEMBL document CHEMBL1144528, “Synthesis of 8-thiabicyclo[3.2.1]octanes and their binding affinity for the dopamine and serotonin transporters” (Bioorg Med Chem, 2007).

What was measured:
Transporter = Transporter (Macaca mulatta, UniProt Q7JHP9); test: Displacement of [3H]WIN-35428 from DAT in rhesus monkey caudate-putamen; type: tissue-based
In short: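 Rhesus or cynomolgus caudate-putamen membranes (4 mg original wet weight/mL) in 50 mM Tris·HCl pH 7.4, 100 mM NaCl. Incubated 2 h at 0-4 °C with 0.3 nM [3H]WIN35,428 and a range of drug concentrations. Filtered on 0.1% BSA-soaked glass fibre filters and scintillation counted. Nonspecific binding defined with 30 μM (-)-cocaine. IC50 is the mean of ≥2 experiments in different brains, each in triplicate.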

[1] = biological target: Sodium-dependent serotonin transporter (Macaca mulatta, UniProt Q9MYX0); test: Displacement of [3H]citalopram from SERT in rhesus monkey caudate-putamen; type: tissue-based
Chain of Sodium-dependent serotonin transporter (Q9MYX0 whole entry): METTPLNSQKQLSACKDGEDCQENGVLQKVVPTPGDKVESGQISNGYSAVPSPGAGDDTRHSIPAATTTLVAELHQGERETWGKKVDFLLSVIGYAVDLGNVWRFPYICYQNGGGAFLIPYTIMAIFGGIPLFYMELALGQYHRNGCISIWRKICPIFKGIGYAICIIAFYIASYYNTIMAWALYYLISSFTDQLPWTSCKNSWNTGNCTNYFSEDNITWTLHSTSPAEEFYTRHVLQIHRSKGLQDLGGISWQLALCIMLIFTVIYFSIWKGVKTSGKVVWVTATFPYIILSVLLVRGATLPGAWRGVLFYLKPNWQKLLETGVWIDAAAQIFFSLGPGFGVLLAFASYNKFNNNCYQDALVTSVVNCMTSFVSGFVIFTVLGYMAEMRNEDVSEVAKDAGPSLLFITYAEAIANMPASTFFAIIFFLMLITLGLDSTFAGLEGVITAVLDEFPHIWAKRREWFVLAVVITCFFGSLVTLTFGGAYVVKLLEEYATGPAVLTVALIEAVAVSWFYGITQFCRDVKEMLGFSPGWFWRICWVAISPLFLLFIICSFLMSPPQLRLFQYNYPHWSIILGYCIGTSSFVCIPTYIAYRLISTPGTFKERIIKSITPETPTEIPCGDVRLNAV
In short: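 Caudate-putamen membranes from rhesus or cynomolgus monkey (4 mg original wet weight/mL) in 50 mM Tris·HCl pH 7.4 with 100 mM NaCl. Incubated with 1 nM [3H]citalopram and a range of test drug concentrations for 2 h at 0-4 °C. Filtered over glass fibre filters pre-soaked in 0.1% polyethyleneimine, then scintillation counted. IC50 is the mean of ≥2 independent experiments in different brains, each in triplicate.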

Macaca mulatta = species on record: Macaca mulatta; test: Selectivity for rhesus monkey DAT over rhesus monkey SERT
In short: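 Ratio of SERT IC50 ([3H]citalopram binding) to DAT IC50 ([3H]WIN35,428 binding), both measured in monkey caudate-putamen membranes.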

Chain of Transporter (Q7JHP9 whole entry): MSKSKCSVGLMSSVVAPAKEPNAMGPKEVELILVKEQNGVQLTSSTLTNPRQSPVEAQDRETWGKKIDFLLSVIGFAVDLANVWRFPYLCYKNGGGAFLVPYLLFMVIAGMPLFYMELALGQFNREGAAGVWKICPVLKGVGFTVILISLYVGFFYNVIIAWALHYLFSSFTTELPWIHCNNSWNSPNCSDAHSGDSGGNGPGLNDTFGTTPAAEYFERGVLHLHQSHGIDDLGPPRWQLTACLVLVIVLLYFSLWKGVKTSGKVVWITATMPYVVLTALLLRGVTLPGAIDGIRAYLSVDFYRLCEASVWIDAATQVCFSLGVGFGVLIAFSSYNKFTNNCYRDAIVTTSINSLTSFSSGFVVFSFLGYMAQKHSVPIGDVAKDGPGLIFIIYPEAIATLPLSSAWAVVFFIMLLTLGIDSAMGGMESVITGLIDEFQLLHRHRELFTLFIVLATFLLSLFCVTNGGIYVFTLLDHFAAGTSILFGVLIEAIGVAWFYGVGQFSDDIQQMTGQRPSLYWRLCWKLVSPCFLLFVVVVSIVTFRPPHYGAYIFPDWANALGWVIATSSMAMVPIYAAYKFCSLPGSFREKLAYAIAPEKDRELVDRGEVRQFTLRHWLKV

Row | SMILES | IC50 (Transporter) [nM] | IC50 [1] [nM] | Ratio IC50 (Macaca mulatta)
1 | COC(=O)C1=C(c2ccc(Cl)cc2)CC2CCC1S2 (stereo unspecified) | 13 | > 10000 | > 770
2 | COC(=O)[C@@H]1[C@@H]2[C@H](O)CC(C[C@@H]1c1ccc(Cl)c(Cl)c1)N2C | 2690 | 139 | 0.05
